Converted amounts (≈) assume the structure as drawn.
The compounds below were run on Staphylococcus aureus (assay: Antimicrobial activity against Staphylococcus aureus at 75 ug/ml by agar diffusion assay).
Format: functional
Procedure, shortened: (§1)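 Agar diffusion assay in duplicate against the human bacterial pathogens; tetracycline as reference control.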

Compound | inhibition zone (IZ) [mm]
COC(=O)[C@]12Cc3c([nH]c4ccccc34)[C@@H](c3ccc(OC)cc3)N1[C@@H]1c3c(ccc4ccccc34)OC[C@@H]1C2 | 18
COC(=O)[C@@]1(Cc2c[nH]c3ccccc23)C[C@H]2COc3ccc4ccccc4c3[C@H]2N1 | 18
COC(=O)[C@]12Cc3c([nH]c4ccccc34)[C@@H](c3ccc(C)cc3)N1[C@@H]1c3ccccc3OC[C@@H]1C2 | 17

What follows are compounds tested on Staphylococcus aureus (assay: Antimicrobial activity against Staphylococcus aureus at 50 ug/ml by agar diffusion assay).
Format: functional
Procedure, shortened: as §1

Compound | inhibition zone (IZ) [mm]
COC(=O)[C@]12Cc3c([nH]c4ccccc34)[C@@H](c3ccc(OC)cc3)N1[C@@H]1c3c(ccc4ccccc34)OC[C@@H]1C2 | 11
COC(=O)[C@@]1(Cc2c[nH]c3ccccc23)C[C@H]2COc3ccc4ccccc4c3[C@H]2N1 | 13
COC(=O)[C@]12Cc3c([nH]c4ccccc34)[C@@H](c3ccc(C)cc3)N1[C@@H]1c3ccccc3OC[C@@H]1C2 | 13

The compounds below were run on Pseudomonas aeruginosa (assay: Antimicrobial activity against Pseudomonas aeruginosa at 25 ug/ml by agar diffusion assay).
Format: functional
Procedure, shortened: as §1

Compound | inhibition zone (IZ) [mm]
COC(=O)[C@]12Cc3c([nH]c4ccccc34)[C@@H](c3ccc(OC)cc3)N1[C@@H]1c3c(ccc4ccccc34)OC[C@@H]1C2 | 10
COC(=O)[C@@]1(Cc2c[nH]c3ccccc23)C[C@H]2COc3ccc4ccccc4c3[C@H]2N1 | 9
COC(=O)[C@]12Cc3c([nH]c4ccccc34)[C@@H](c3ccc(C)cc3)N1[C@@H]1c3ccccc3OC[C@@H]1C2 | 8

What follows are compounds tested on Klebsiella pneumoniae (assay: Antimicrobial activity against Klebsiella pneumoniae at 100 ug/ml by agar diffusion assay).
Format: functional
Procedure, shortened: as §1

Compound | inhibition zone (IZ) [mm]
COC(=O)[C@]12Cc3c([nH]c4ccccc34)[C@@H](c3ccc(OC)cc3)N1[C@@H]1c3c(ccc4ccccc34)OC[C@@H]1C2 | 20
COC(=O)[C@@]1(Cc2c[nH]c3ccccc23)C[C@H]2COc3ccc4ccccc4c3[C@H]2N1 | 23
COC(=O)[C@]12Cc3c([nH]c4ccccc34)[C@@H](c3ccc(C)cc3)N1[C@@H]1c3ccccc3OC[C@@H]1C2 | 19

What follows are compounds tested on Pseudomonas aeruginosa (assay: Antimicrobial activity against Pseudomonas aeruginosa at 75 ug/ml by agar diffusion assay).
Format: functional
Procedure, shortened: as §1

Compound | inhibition zone (IZ) [mm]
COC(=O)[C@]12Cc3c([nH]c4ccccc34)[C@@H](c3ccc(OC)cc3)N1[C@@H]1c3c(ccc4ccccc34)OC[C@@H]1C2 | 16
COC(=O)[C@@]1(Cc2c[nH]c3ccccc23)C[C@H]2COc3ccc4ccccc4c3[C@H]2N1 | 20
COC(=O)[C@]12Cc3c([nH]c4ccccc34)[C@@H](c3ccc(C)cc3)N1[C@@H]1c3ccccc3OC[C@@H]1C2 | 16

What follows are compounds tested on Bacillus subtilis (assay: Antimicrobial activity against Bacillus subtilis at 100 ug/ml by agar diffusion assay).
Format: functional
Procedure, shortened: as §1

Compound | inhibition zone (IZ) [mm]
COC(=O)[C@]12Cc3c([nH]c4ccccc34)[C@@H](c3ccc(OC)cc3)N1[C@@H]1c3c(ccc4ccccc34)OC[C@@H]1C2 | 20
COC(=O)[C@@]1(Cc2c[nH]c3ccccc23)C[C@H]2COc3ccc4ccccc4c3[C@H]2N1 | 24
COC(=O)[C@]12Cc3c([nH]c4ccccc34)[C@@H](c3ccc(C)cc3)N1[C@@H]1c3ccccc3OC[C@@H]1C2 | 20

What follows are compounds tested on Staphylococcus aureus (assay: Antimicrobial activity against Staphylococcus aureus at 100 ug/ml by agar diffusion assay).
Format: functional
Procedure, shortened: as §1

Compound | inhibition zone (IZ) [mm]
COC(=O)[C@]12Cc3c([nH]c4ccccc34)[C@@H](c3ccc(OC)cc3)N1[C@@H]1c3c(ccc4ccccc34)OC[C@@H]1C2 | 20
COC(=O)[C@@]1(Cc2c[nH]c3ccccc23)C[C@H]2COc3ccc4ccccc4c3[C@H]2N1 | 24
COC(=O)[C@]12Cc3c([nH]c4ccccc34)[C@@H](c3ccc(C)cc3)N1[C@@H]1c3ccccc3OC[C@@H]1C2 | 18

The compounds below were run on Staphylococcus aureus (assay: Antimicrobial activity against Staphylococcus aureus at 25 ug/ml by agar diffusion assay).
Format: functional
Procedure, shortened: as §1

Compound | inhibition zone (IZ) [mm]
COC(=O)[C@]12Cc3c([nH]c4ccccc34)[C@@H](c3ccc(OC)cc3)N1[C@@H]1c3c(ccc4ccccc34)OC[C@@H]1C2 | 9
COC(=O)[C@@]1(Cc2c[nH]c3ccccc23)C[C@H]2COc3ccc4ccccc4c3[C@H]2N1 | 9
COC(=O)[C@]12Cc3c([nH]c4ccccc34)[C@@H](c3ccc(C)cc3)N1[C@@H]1c3ccccc3OC[C@@H]1C2 | 9

Each compound was assayed on Pseudomonas aeruginosa (assay: Antimicrobial activity against Pseudomonas aeruginosa at 100 ug/ml by agar diffusion assay).
Format: functional
Procedure, shortened: as §1

Compound | inhibition zone (IZ) [mm]
COC(=O)[C@]12Cc3c([nH]c4ccccc34)[C@@H](c3ccc(OC)cc3)N1[C@@H]1c3c(ccc4ccccc34)OC[C@@H]1C2 | 19
COC(=O)[C@@]1(Cc2c[nH]c3ccccc23)C[C@H]2COc3ccc4ccccc4c3[C@H]2N1 | 21
COC(=O)[C@]12Cc3c([nH]c4ccccc34)[C@@H](c3ccc(C)cc3)N1[C@@H]1c3ccccc3OC[C@@H]1C2 | 19

The compounds below were run on Macrophomina phaseolina (assay: Antifungal activity against Macrophomina phaseolina).
Format: functional
Procedure, shortened: (§2)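 Agar diffusion assay in duplicate against the plant fungal pathogens; read-out as minimum inhibitory concentration (MIC); carbendazim as reference control.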

Compound | MIC [µg/mL]
COC(=O)[C@]12Cc3c([nH]c4ccccc34)[C@@H](c3ccc(OC)cc3)N1[C@@H]1c3c(ccc4ccccc34)OC[C@@H]1C2 | 95 (≈ 179 µM)
COC(=O)[C@@]1(Cc2c[nH]c3ccccc23)C[C@H]2COc3ccc4ccccc4c3[C@H]2N1 | 60 (≈ 145 µM)
COC(=O)[C@]12Cc3c([nH]c4ccccc34)[C@@H](c3ccc(C)cc3)N1[C@@H]1c3ccccc3OC[C@@H]1C2 | 80 (≈ 172 µM)

What follows are compounds tested on Radical scavenging activity (assay: Antioxidant activity assessed as DPPH free radical scavenging activity at 50 ug by spectrophotometer).
Format: functional
Procedure, shortened: (§3)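 DPPH radical scavenging measured spectrophotometrically by Blois's method at 50, 500 and 1000 µg. Absorbance read at 517 nm. Percent scavenging is the absorbance decrease at 517 nm relative to the absorbance of DPPH solution without test compound. L-ascorbic acid as standard.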

Compound | Activity [%]
COC(=O)[C@]12Cc3c([nH]c4ccccc34)[C@@H](c3ccc(OC)cc3)N1[C@@H]1c3c(ccc4ccccc34)OC[C@@H]1C2 | 18
COC(=O)[C@@]1(Cc2c[nH]c3ccccc23)C[C@H]2COc3ccc4ccccc4c3[C@H]2N1 | 33
COC(=O)[C@]12Cc3c([nH]c4ccccc34)[C@@H](c3ccc(C)cc3)N1[C@@H]1c3ccccc3OC[C@@H]1C2 | 24

What follows are compounds tested on Pseudomonas aeruginosa (assay: Antimicrobial activity against Pseudomonas aeruginosa at 50 ug/ml by agar diffusion assay).
Format: functional
Procedure, shortened: as §1

Compound | inhibition zone (IZ) [mm]
COC(=O)[C@]12Cc3c([nH]c4ccccc34)[C@@H](c3ccc(OC)cc3)N1[C@@H]1c3c(ccc4ccccc34)OC[C@@H]1C2 | 12
COC(=O)[C@@]1(Cc2c[nH]c3ccccc23)C[C@H]2COc3ccc4ccccc4c3[C@H]2N1 | 14
COC(=O)[C@]12Cc3c([nH]c4ccccc34)[C@@H](c3ccc(C)cc3)N1[C@@H]1c3ccccc3OC[C@@H]1C2 | 12

Each compound was assayed on Bacillus subtilis (assay: Antimicrobial activity against Bacillus subtilis at 50 ug/ml by agar diffusion assay).
Format: functional
Procedure, shortened: as §1

Compound | inhibition zone (IZ) [mm]
COC(=O)[C@]12Cc3c([nH]c4ccccc34)[C@@H](c3ccc(OC)cc3)N1[C@@H]1c3c(ccc4ccccc34)OC[C@@H]1C2 | 12
COC(=O)[C@@]1(Cc2c[nH]c3ccccc23)C[C@H]2COc3ccc4ccccc4c3[C@H]2N1 | 15
COC(=O)[C@]12Cc3c([nH]c4ccccc34)[C@@H](c3ccc(C)cc3)N1[C@@H]1c3ccccc3OC[C@@H]1C2 | 12

Each compound was assayed on Radical scavenging activity (assay: Antioxidant activity assessed as DPPH free radical scavenging activity at 1000 ug by spectrophotometer).
Format: functional
Procedure, shortened: as §3

Compound | Activity [%]
COC(=O)[C@]12Cc3c([nH]c4ccccc34)[C@@H](c3ccc(OC)cc3)N1[C@@H]1c3c(ccc4ccccc34)OC[C@@H]1C2 | 81
COC(=O)[C@@]1(Cc2c[nH]c3ccccc23)C[C@H]2COc3ccc4ccccc4c3[C@H]2N1 | 66
COC(=O)[C@]12Cc3c([nH]c4ccccc34)[C@@H](c3ccc(C)cc3)N1[C@@H]1c3ccccc3OC[C@@H]1C2 | 73

These compounds were tested on Fusarium oxysporum (assay: Antifungal activity against Fusarium oxysporum).
Format: functional
Procedure, shortened: as §2

Compound | MIC [µg/mL]
COC(=O)[C@]12Cc3c([nH]c4ccccc34)[C@@H](c3ccc(OC)cc3)N1[C@@H]1c3c(ccc4ccccc34)OC[C@@H]1C2 | 100 (≈ 188 µM)
COC(=O)[C@@]1(Cc2c[nH]c3ccccc23)C[C@H]2COc3ccc4ccccc4c3[C@H]2N1 | 85 (≈ 206 µM)
COC(=O)[C@]12Cc3c([nH]c4ccccc34)[C@@H](c3ccc(C)cc3)N1[C@@H]1c3ccccc3OC[C@@H]1C2 | 110 (≈ 237 µM)

Each compound was assayed on Radical scavenging activity (assay: Antioxidant activity assessed as DPPH free radical scavenging activity at 500 ug by spectrophotometer).
Format: functional
Procedure, shortened: as §3

Compound | Activity [%]
COC(=O)[C@]12Cc3c([nH]c4ccccc34)[C@@H](c3ccc(OC)cc3)N1[C@@H]1c3c(ccc4ccccc34)OC[C@@H]1C2 | 48
COC(=O)[C@@]1(Cc2c[nH]c3ccccc23)C[C@H]2COc3ccc4ccccc4c3[C@H]2N1 | 52
COC(=O)[C@]12Cc3c([nH]c4ccccc34)[C@@H](c3ccc(C)cc3)N1[C@@H]1c3ccccc3OC[C@@H]1C2 | 49

What follows are compounds tested on Bacillus subtilis (assay: Antimicrobial activity against Bacillus subtilis at 75 ug/ml by agar diffusion assay).
Format: functional
Procedure, shortened: as §1

Compound | inhibition zone (IZ) [mm]
COC(=O)[C@]12Cc3c([nH]c4ccccc34)[C@@H](c3ccc(OC)cc3)N1[C@@H]1c3c(ccc4ccccc34)OC[C@@H]1C2 | 17
COC(=O)[C@@]1(Cc2c[nH]c3ccccc23)C[C@H]2COc3ccc4ccccc4c3[C@H]2N1 | 19
COC(=O)[C@]12Cc3c([nH]c4ccccc34)[C@@H](c3ccc(C)cc3)N1[C@@H]1c3ccccc3OC[C@@H]1C2 | 15

Each compound was assayed on Klebsiella pneumoniae (assay: Antimicrobial activity against Klebsiella pneumoniae at 25 ug/ml by agar diffusion assay).
Format: functional
Procedure, shortened: as §1

Compound | inhibition zone (IZ) [mm]
COC(=O)[C@]12Cc3c([nH]c4ccccc34)[C@@H](c3ccc(OC)cc3)N1[C@@H]1c3c(ccc4ccccc34)OC[C@@H]1C2 | 9
COC(=O)[C@@]1(Cc2c[nH]c3ccccc23)C[C@H]2COc3ccc4ccccc4c3[C@H]2N1 | 10
COC(=O)[C@]12Cc3c([nH]c4ccccc34)[C@@H](c3ccc(C)cc3)N1[C@@H]1c3ccccc3OC[C@@H]1C2 | 8

These compounds were tested on Bacillus subtilis (assay: Antimicrobial activity against Bacillus subtilis at 25 ug/ml by agar diffusion assay).
Format: functional
Procedure, shortened: as §1

Compound | inhibition zone (IZ) [mm]
COC(=O)[C@]12Cc3c([nH]c4ccccc34)[C@@H](c3ccc(OC)cc3)N1[C@@H]1c3c(ccc4ccccc34)OC[C@@H]1C2 | 9
COC(=O)[C@@]1(Cc2c[nH]c3ccccc23)C[C@H]2COc3ccc4ccccc4c3[C@H]2N1 | 10
COC(=O)[C@]12Cc3c([nH]c4ccccc34)[C@@H](c3ccc(C)cc3)N1[C@@H]1c3ccccc3OC[C@@H]1C2 | 9

These compounds were tested on Klebsiella pneumoniae (assay: Antimicrobial activity against Klebsiella pneumoniae at 50 ug/ml by agar diffusion assay).
Format: functional
Procedure, shortened: as §1

Compound | inhibition zone (IZ) [mm]
COC(=O)[C@]12Cc3c([nH]c4ccccc34)[C@@H](c3ccc(OC)cc3)N1[C@@H]1c3c(ccc4ccccc34)OC[C@@H]1C2 | 11
COC(=O)[C@@]1(Cc2c[nH]c3ccccc23)C[C@H]2COc3ccc4ccccc4c3[C@H]2N1 | 14
COC(=O)[C@]12Cc3c([nH]c4ccccc34)[C@@H](c3ccc(C)cc3)N1[C@@H]1c3ccccc3OC[C@@H]1C2 | 13

The compounds below were run on Klebsiella pneumoniae (assay: Antimicrobial activity against Klebsiella pneumoniae at 75 ug/ml by agar diffusion assay).
Format: functional
Procedure, shortened: as §1

Compound | inhibition zone (IZ) [mm]
COC(=O)[C@]12Cc3c([nH]c4ccccc34)[C@@H](c3ccc(OC)cc3)N1[C@@H]1c3c(ccc4ccccc34)OC[C@@H]1C2 | 18
COC(=O)[C@@]1(Cc2c[nH]c3ccccc23)C[C@H]2COc3ccc4ccccc4c3[C@H]2N1 | 20
COC(=O)[C@]12Cc3c([nH]c4ccccc34)[C@@H](c3ccc(C)cc3)N1[C@@H]1c3ccccc3OC[C@@H]1C2 | 18
